Experimental data taken from ChEMBL document CHEMBL3797168 (J Med Chem, 2016).
Active and inactive are the calls of the source.

How the values were obtained:
[1] = molecular target: T1, Adenosine receptor A1 (Homo sapiens) (UniProt P30542); test: Displacement of [3H]N6-R-phenylisopropyladenosine from human adenosine A1 receptor expressed in CHO cell membranes at 10 uM incubated for 60 mins by liquid scintillation counting analysis
T1 sequence (whole entry): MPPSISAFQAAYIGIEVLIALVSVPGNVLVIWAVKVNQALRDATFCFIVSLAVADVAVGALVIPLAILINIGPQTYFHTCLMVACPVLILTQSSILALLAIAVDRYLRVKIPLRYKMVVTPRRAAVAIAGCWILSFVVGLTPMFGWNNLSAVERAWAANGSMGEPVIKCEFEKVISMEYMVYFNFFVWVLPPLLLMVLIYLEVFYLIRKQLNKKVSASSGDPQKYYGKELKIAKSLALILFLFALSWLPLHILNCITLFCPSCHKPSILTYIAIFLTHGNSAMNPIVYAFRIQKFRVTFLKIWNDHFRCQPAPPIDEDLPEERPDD

[2] = molecular target: Adenosine receptor A2a (Homo sapiens) (UniProt P29274); test: Displacement of [3H]2-[p-(2-carboxyethyl)phenyl-ethylamino]-5'-N-ethylcarboxamido-adenosine from human adenosine A2A receptor expressed in HEK293 cell membranes at 10 uM incubated for 60 mins by liquid scintillation counting analysis
Mus musculus [3] = test: Antineuropathic pain activity in mouse chronic constriction injury model assessed as protection against mechanoallodynia at 3 micromol/kg administered as oral gavage on day 7; format: functional, organism-based
Method in brief: (§1)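 Mice underwent sciatic nerve ligation (Bennett method). On day 7, at peak pain, they were dosed by oral gavage at 3 µmol/kg, n=3. Vehicle was 10% DMSO in 0.5% methylcellulose, diluted from a 5 mM DMSO stock. Ipsilateral hind paw withdrawal threshold (g) was followed over time. Experimenters were blinded.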

[4] = molecular target: Sodium-dependent dopamine transporter (Homo sapiens) (UniProt Q01959); test: Increase in [3H]methyl (1R,2S,3S)-3-(4-fluorophenyl)-8-methyl-8-azabicyclo[3.2.1]octane-2-carboxylate binding to recombinant human DAT expressed in HEK293 cells at 10 uM by PDSP assay; format: cell-based
Mus musculus [5] = test: Antineuropathic pain activity in mouse chronic constriction injury model assessed as protection against mechanoallodynia at 3 micromol/kg administered as oral gavage on day 7 measured at 1 hr; format: functional; method in brief: as §1
Mus musculus [6] = test: Antineuropathic pain activity in mouse chronic constriction injury model assessed as protection against mechanoallodynia at 3 micromol/kg administered as oral gavage on day 7 measured at 3 hrs; format: functional; method in brief: as §1
Adenosine receptor A1 = molecular target: T2, Adenosine receptor A1 (Homo sapiens, UniProt P30542); test: Displacement of [3H]N6-R-phenylisopropyladenosine from human adenosine A1 receptor expressed in CHO cell membranes incubated for 60 mins by liquid scintillation counting analysis
T2 sequence (P30542 whole entry): T1 sequence (whole entry)

Mus musculus [7] = test: Antineuropathic pain activity in mouse chronic constriction injury model assessed as time duration showing protection against mechanoallodynia at 3 micromol/kg administered as oral gavage on day 7; format: functional; method in brief: as §1
Adenosine receptor A3 [8] = molecular target: T3, Adenosine receptor A3 (Homo sapiens, UniProt P0DMS8); test: Displacement of [125I]N6-(4-amino-3-iodobenzyl)adenosine-5'-N-methyl-uronamide from human adenosine A3 receptor expressed in CHO cell membranes incubated for 60 mins by liquid scintillation counting analysis
T3 sequence (P0DMS8 whole entry): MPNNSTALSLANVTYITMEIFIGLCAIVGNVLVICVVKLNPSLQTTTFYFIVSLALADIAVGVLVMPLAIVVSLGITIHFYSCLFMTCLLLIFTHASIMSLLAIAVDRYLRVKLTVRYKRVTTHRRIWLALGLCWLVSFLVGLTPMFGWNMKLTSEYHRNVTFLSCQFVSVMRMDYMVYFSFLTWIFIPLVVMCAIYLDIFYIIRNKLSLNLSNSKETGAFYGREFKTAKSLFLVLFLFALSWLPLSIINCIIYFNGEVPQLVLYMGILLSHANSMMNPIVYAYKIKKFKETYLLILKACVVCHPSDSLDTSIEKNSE

Adenosine receptor A3 [9] = molecular target: T4, Adenosine receptor A3 (Mus musculus, UniProt Q61618); test: Displacement of [125I]N6-(4-amino-3-iodobenzyl)adenosine-5'-Nmethyluronamide from mouse adenosine A3 receptor expressed in HEK293 cell membranes incubated for 60 mins by liquid scintillation counting analysis
T4 sequence (Q61618 whole entry): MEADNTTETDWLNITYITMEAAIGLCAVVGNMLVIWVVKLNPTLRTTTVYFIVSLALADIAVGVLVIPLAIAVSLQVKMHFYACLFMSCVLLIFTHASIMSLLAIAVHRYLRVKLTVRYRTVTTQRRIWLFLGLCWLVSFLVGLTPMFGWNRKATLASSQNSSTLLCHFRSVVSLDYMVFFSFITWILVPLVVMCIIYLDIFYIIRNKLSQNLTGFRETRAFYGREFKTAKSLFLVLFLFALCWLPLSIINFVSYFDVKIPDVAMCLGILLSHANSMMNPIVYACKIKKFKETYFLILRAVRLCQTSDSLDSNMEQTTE

Adenosine receptor A3 [10] = molecular target: T3, Adenosine receptor A3; test: Agonist activity at recombinant human adenosine A3 receptor expressed in CHO cells assessed as inhibition of forskolin-stimulated cAMP accumulation preincubated for 30 mins followed by forsolkin addition measured after 15 mins by immunoassay; format: cell-based
Adenosine receptor A3 [11] = molecular target: T4, Adenosine receptor A3; test: Agonist activity at mouse adenosine A3 receptor expressed in HEK293 cell membranes assessed as inhibition of forskolin-stimulated cAMP accumulation preincubated for 30 mins followed by forsolkin addition measured after 15 mins by immunoassay; format: functional, cell-based
[12] = molecular target: Delta-type opioid receptor (Homo sapiens, UniProt P41143)
Sequence of Delta-type opioid receptor (P41143 whole entry): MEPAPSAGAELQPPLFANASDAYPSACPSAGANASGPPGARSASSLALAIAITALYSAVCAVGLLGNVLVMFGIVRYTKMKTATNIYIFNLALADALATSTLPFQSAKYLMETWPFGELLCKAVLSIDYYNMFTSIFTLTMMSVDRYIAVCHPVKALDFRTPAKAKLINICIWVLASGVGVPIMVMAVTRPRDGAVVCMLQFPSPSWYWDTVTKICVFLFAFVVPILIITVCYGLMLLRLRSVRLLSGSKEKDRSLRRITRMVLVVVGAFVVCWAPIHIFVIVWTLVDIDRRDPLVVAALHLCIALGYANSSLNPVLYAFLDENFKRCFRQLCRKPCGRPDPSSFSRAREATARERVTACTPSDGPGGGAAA

Sequence of Adenosine receptor A2a (Homo sapiens) (P29274 whole entry): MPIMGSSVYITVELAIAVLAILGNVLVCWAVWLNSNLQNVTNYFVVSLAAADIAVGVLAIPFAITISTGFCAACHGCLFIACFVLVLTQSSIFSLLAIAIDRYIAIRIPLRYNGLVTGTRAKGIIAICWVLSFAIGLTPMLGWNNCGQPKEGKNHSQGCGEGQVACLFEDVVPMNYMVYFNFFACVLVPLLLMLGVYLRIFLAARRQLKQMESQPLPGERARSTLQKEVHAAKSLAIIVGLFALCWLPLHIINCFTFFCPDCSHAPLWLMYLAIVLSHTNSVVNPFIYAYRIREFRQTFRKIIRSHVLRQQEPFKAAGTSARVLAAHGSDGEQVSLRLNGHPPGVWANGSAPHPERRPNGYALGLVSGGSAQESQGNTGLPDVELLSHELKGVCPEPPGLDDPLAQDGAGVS
Sequence of Sodium-dependent dopamine transporter (Homo sapiens) (Q01959 whole entry): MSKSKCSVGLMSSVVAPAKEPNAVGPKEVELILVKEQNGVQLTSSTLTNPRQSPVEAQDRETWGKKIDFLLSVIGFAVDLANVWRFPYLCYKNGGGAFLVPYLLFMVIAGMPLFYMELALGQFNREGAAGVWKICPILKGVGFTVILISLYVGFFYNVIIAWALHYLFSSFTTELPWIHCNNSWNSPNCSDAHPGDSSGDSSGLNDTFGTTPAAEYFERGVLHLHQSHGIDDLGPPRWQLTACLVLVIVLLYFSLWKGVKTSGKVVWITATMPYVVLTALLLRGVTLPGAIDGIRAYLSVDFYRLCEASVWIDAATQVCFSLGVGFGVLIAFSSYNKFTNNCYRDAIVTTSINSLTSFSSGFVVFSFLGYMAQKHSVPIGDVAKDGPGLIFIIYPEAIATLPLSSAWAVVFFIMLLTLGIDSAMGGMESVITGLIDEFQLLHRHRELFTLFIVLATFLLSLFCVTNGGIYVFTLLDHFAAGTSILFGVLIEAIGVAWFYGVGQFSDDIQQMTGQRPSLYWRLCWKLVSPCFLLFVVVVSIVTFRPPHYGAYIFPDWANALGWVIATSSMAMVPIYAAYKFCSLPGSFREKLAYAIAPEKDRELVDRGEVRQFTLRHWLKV

Row | Compound | inhibition [1] [%] | inhibition [2] [%] | Ki (Adenosine receptor A3 [8]) [nM] | other results
1 | CNC(=O)[C@@]12C[C@@H]1[C@@H](n1cnc3c(C)nc(C#Cc4ccccc4)nc31)[C@H](O)[C@@H]2O | 15 | 34 | – | Activity (Mus musculus [3]): Active; Activity [4]: 200%
2 | CNC(=O)[C@@]12C[C@@H]1[C@@H](n1cnc3c(NCc4cccc(Cl)c4)nc(C#Cc4ccc(F)c(F)c4)nc31)[C@H](O)[C@@H]2O | – | – | – | Activity (Mus musculus [5]): 100%; Activity (Mus musculus [6]): 23.7%
3 | CNC(=O)[C@@]12C[C@@H]1[C@@H](n1cnc3c(OC)nc(C#Cc4ccc(Cl)s4)nc31)[C@H](O)[C@@H]2O | – | 27 | – | Ki (Adenosine receptor A1): 796 nM
4 | CNC(=O)[C@@]12C[C@@H]1[C@@H](n1cnc3cnc(C#Cc4ccc(Cl)s4)nc31)[C@H](O)[C@@H]2O | < 10 | 18 | 60 | Time (Mus musculus [7]): 5 h; Ki (Adenosine receptor A3 [9]): 396 nM; EC50 (Adenosine receptor A3 [10]): 26.9 nM
5 | CNC(=O)[C@@]12C[C@@H]1[C@@H](n1cnc3c(/C=C(\O)c4ccccc4Cl)nc(C#Cc4ccccc4Cl)nc31)[C@H](O)[C@@H]2O | 28 | 21 | 515 | –
6 | CNC(=O)[C@@]12C[C@@H]1[C@@H](n1cnc3c(C)nc(C#Cc4ccc(F)c(F)c4)nc31)[C@H](O)[C@@H]2O | – | 14 | 98.5 | Ki (Adenosine receptor A1): 5430 nM
7 | CNC(=O)[C@@]12C[C@@H]1[C@@H](n1cnc3c(C)nc(C#Cc4ccc(C(C)(C)C)cc4)nc31)[C@H](O)[C@@H]2O | 16 | 15 | – | –
8 | CNC(=O)[C@@]12C[C@@H]1[C@@H](n1cnc3cnc(/C=C(\O)c4cnccn4)nc31)[C@H](O)[C@@H]2O | 14 | 20 | 1480 | –
9 | CNC(=O)[C@@]12C[C@@H]1[C@@H](n1cnc3c(C)nc(C#Cc4cnccn4)nc31)[C@H](O)[C@@H]2O | 15 | 17 | – | –
10 | CNC(=O)[C@@]12C[C@@H]1[C@@H](n1cnc3cnc(NC)nc31)[C@H](O)[C@@H]2O | 17 | < 10 | 604 | –
11 | CNC(=O)[C@@]12C[C@@H]1[C@@H](n1cnc3c(/C=C(\O)c4ccccc4)nc(C#Cc4ccccc4)nc31)[C@H](O)[C@@H]2O | 16 | 16 | 78.5 | EC50 (Adenosine receptor A3 [11]): 4.86 nM; Activity (Mus musculus [3]): Active; Ki (Adenosine receptor A3 [9]): 136 nM
12 | CNC(=O)[C@@]12C[C@@H]1[C@@H](n1cnc3cnc(C#Cc4ccc(F)c(F)c4)nc31)[C@H](O)[C@@H]2O | 17 | 12 | 124 | –
13 | CNC(=O)[C@@]12C[C@@H]1[C@@H](n1cnc3c(C)nc(C#Cc4ccc(Cl)s4)nc31)[C@H](O)[C@@H]2O | < 10 | 12 | 42.2 | Activity (Mus musculus [3]): Active; Ki [12]: 5800 nM; Ki (Adenosine receptor A3 [9]): 722 nM; EC50 (Adenosine receptor A3 [10]): 12.5 nM
14 | CNC(=O)[C@@]12C[C@@H]1[C@@H](n1cnc3c(/C=C(\O)c4ccccc4)nc(Cl)nc31)[C@H](O)[C@@H]2O | 30 | 24 | 1140 | –
15 | CNC(=O)[C@@]12C[C@@H]1[C@@H](n1cnc3c(/C=C(\O)c4ccc(C(C)(C)C)cc4)nc(C#Cc4ccc(C(C)(C)C)cc4)nc31)[C@H](O)[C@@H]2O | 24 | 19 | 94.3 | –
16 | CNC(=O)[C@@]12C[C@@H]1[C@@H](n1cnc3c(NC)nc(C#Cc4ccccc4)nc31)[C@H](O)[C@@H]2O | – | – | – | Activity (Mus musculus [3]): Active
